Reference: publication PMC3361572 (Chemistry & biology, 2012)

How the values were obtained:
[1] = target: T1, FAAH (Rattus norvegicus, UniProt P97612); test: competitive ABPP of brain from KML29-treated rats; type: in vivo; conditions: Wistar rats, 1–40 mg kg^−1 i.p., 4 h
T1 sequence (P97612 1-579): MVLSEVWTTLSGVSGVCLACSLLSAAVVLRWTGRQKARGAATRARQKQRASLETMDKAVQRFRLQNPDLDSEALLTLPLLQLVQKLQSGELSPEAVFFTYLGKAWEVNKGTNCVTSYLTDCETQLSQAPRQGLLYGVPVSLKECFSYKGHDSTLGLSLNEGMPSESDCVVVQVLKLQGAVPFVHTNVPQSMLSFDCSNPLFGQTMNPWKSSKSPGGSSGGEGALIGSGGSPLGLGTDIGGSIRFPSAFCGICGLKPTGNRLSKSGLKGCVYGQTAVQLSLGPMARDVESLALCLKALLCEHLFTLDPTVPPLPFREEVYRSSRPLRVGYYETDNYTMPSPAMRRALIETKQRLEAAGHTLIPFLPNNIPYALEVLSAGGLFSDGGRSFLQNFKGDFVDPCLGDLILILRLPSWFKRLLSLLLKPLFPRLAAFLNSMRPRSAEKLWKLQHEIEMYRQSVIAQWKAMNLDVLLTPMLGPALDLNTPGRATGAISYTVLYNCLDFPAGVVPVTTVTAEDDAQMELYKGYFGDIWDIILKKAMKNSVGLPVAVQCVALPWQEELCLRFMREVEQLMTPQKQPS
Method in brief: (§1)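 Wistar rats were injected i.p. with the test compound (1–40 mg kg−1) or vehicle. Vehicle was saline:emulphor:ethanol 18:1:1, with prolonged sonication and mild heating to dissolve. Rats were killed at 4 h. Brain, liver, lung and spleen proteomes were labelled with FP-Rh, separated by SDS-PAGE and scanned for in-gel fluorescence. Inhibition was scored as reduced probe labelling. n = 3 rats/group.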

[2] = target: T2, MAGL (Mus musculus, UniProt O35678); test: 2-AG substrate assay in mouse brain proteomes; type: biochemical
T2 sequence (O35678 1-303): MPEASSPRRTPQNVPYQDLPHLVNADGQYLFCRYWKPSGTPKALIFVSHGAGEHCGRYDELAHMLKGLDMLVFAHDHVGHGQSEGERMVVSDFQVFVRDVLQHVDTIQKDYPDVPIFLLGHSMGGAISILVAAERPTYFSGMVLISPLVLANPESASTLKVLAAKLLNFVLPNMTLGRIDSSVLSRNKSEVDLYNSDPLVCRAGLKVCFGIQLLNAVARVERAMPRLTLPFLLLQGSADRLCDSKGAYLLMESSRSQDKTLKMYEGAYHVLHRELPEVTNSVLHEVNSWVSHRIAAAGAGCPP

[3] = target: T2, MAGL; test: 2-AG hydrolytic activity of brain tissue from treated mice; type: in vivo; conditions: KML29-treated mice, 1–40 mg kg^−1 p.o.
[4] = system: other rat brain serine hydrolases; test: competitive ABPP, rat brain proteome, other serine hydrolases; type: biochemical
Method in brief: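 Rat brain proteome was preincubated with test compound, then labelled with the serine hydrolase-directed probe FP-rhodamine. Proteins were separated by SDS-PAGE and scanned by in-gel fluorescence. Inhibition of individual serine hydrolases was scored as reduced probe labelling.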

[5] = target: T3, hFAAH (Homo sapiens, UniProt O00519); test: substrate hydrolysis assay; type: biochemical
T3 sequence (O00519 1-579): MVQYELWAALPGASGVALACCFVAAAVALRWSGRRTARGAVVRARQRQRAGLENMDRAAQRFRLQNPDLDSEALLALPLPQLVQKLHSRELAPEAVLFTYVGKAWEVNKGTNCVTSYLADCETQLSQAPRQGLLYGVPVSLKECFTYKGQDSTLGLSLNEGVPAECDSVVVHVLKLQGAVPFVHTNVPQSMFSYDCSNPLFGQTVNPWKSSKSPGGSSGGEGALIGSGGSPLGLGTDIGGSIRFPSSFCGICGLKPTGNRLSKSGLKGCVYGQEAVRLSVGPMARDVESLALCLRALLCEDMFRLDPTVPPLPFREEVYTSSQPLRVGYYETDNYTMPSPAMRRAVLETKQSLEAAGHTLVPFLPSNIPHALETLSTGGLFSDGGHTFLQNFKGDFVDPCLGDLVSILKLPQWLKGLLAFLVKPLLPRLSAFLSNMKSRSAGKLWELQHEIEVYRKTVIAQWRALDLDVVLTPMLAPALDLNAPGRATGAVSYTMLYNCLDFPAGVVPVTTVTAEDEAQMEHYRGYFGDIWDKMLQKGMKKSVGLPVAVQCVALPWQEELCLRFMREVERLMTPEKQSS

[6] = target: T2, MAGL; test: competitive ABPP of brain from inhibitor-treated mice; type: in vivo; conditions: for blockade of MAGL activity in brain: C57Bl/6 mice, 4 h
[7] = system: carboxylesterase (CES) enzymes; test: gel-based ABPP of liver, lung and spleen from inhibitor-treated mice; type: in vivo, mouse
[8] = target: T4, ABHD6 (Rattus norvegicus, UniProt Q5XI64); test: competitive ABPP of brain from KML29-treated rats; type: in vivo; conditions: Wistar rats, 1–40 mg kg^−1 i.p., 4 h
T4 sequence (Q5XI64 1-337): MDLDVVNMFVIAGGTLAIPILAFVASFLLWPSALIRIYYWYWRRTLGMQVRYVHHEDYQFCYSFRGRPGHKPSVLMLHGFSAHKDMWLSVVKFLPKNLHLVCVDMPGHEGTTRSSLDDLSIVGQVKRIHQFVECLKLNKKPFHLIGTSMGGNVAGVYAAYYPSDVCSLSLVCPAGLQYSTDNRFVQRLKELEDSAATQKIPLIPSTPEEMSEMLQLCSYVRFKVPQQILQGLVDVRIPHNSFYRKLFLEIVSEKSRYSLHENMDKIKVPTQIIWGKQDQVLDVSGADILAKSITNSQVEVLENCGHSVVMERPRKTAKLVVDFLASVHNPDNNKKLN
Method in brief: as §1

[9] = system: carboxylesterase (CES) enzymes; test: in vitro competitive ABPP in mouse lung proteomes; type: biochemical
[10] = target: T2, MAGL; test: gel-based ABPP of peripheral tissues from inhibitor-treated mice; type: in vivo; conditions: 1 mg kg^−1 p.o., 4 h, liver, lung, spleen

O=C(OC(C(F)(F)F)C(F)(F)F)N1CCC(C(O)(c2ccc3c(c2)OCO3)c2ccc3c(c2)OCO3)CC1 [KML29]
cross-reactivity with brain FAAH [1]: without any detectable cross-reactivity | inhibition of 2-AG hydrolysis [2]: potent inhibitor of 2-AG hydrolysis | residual MAGL activity in brain proteomes (substrate assay) [3]: dose-dependent inhibition of MAGL | additional off-target reactivity with other rat brain serine hydrolases [4]: did not detect any additional off-target reactivity | AEA hydrolysis by hFAAH [5]: undiminished AEA hydrolysis up to 50 μM | blockade of MAGL activity in brain ([6]; 5 mg kg^−1 p.o.): partial inhibition | blockade of MAGL activity in brain ([6]; 20 mg kg^−1 p.o.): maximal inhibition | time until which brain MAGL inhibition was sustained ([6]; mice, single oral dose 20 mg kg^−1): 12 to 24 h | time post-administration of maximal inhibition of brain MAGL ([6]; mice, single oral dose 20 mg kg^−1, earliest time point tested): ≤ 1 h | CES inhibition in peripheral tissues, chronic dosing ([7]; 40 mg kg^−1 p.o., six days): minimal cross-reactivity with CES enzymes | doses at which CES cross-reactivity (single ~70 kDa enzyme) was detected ([7]; p.o., 4 h, peripheral tissues): 20 to 40 mg/kg | cross-reactivity with brain ABHD6 [8]: without any detectable cross-reactivity | cross-reactivity with CESs compared to JZL184 [9]: much less cross-reactivity with CESs | MAGL inhibition in peripheral tissues [10]: near-complete blockade of MAGL
